Active and inactive are the calls of the source. No cut-off for these calls is given here.
How the values were obtained:
BJ = assay: Cytotoxicity against human BJ cells measured after 24 hrs by alamar blue assay; type: cell-based
Pseudomonas aeruginosa = assay: Antimicrobial activity against Pseudomonas aeruginosa ATCC 14210 at 265 uM after 22 hrs by microbroth dilution method; type: functional, organism-based
Procedure, shortened: (§1)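 Microbroth dilution assay. The top concentration tested was 128 μg/mL, equal to 265 μM.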

Enterococcus faecium = assay: Antimicrobial activity against vancomycin-resistant Enterococcus faecium EF379 at 265 uM after 22 hrs by microbroth dilution method; type: functional, organism-based
Procedure, shortened: (§2)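 Microbroth dilution susceptibility test; compound tested up to a highest concentration of 128 μg/mL (265 μM).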

MCF7 = assay: Cytotoxicity against human MCF7 cells measured after 24 hrs by alamar blue assay; type: functional, cell-based
[1] = tested on: Mycobacterium tuberculosis; assay: Antimicrobial activity against Mycobacterium tuberculosis ATCC 25177 at 265 uM after 4 days by microplate alamar blue assay; type: functional, organism-based; conditions: H37Ra
Candida albicans = assay: Antimicrobial activity against Candida albicans ATCC 14035 at 265 uM after 22 hrs by microbroth dilution method; type: functional, organism-based; procedure, shortened: as §1
[2] = Cytotoxicity against HEKa cells measured after 24 hrs by alamar blue assay; type: cell-based; conditions: human
Vero = assay: Cytotoxicity against African green monkey Vero cells measured after 24 hrs by alamar blue assay; type: cell-based; conditions: chlorocebus sabaeus
Staphylococcus warneri = assay: Antimicrobial activity against Staphylococcus warneri ATCC 17917 at 265 uM after 22 hrs by microbroth dilution method; type: functional, organism-based; procedure, shortened: as §1
HCT-116 = assay: Cytotoxicity against human HCT116 cells measured after 24 hrs by alamar blue assay; type: functional, cell-based
Proteus vulgaris = assay: Antimicrobial activity against Proteus vulgaris ATCC 12454 at 265 uM after 22 hrs by microbroth dilution method; type: functional, organism-based; procedure, shortened: as §1
Homo sapiens = species on record: Homo sapiens; assay: Cytotoxicity against human HTB-26 cells measured after 24 hrs by alamar blue assay; type: functional, cell-based
Staphylococcus aureus = assay: Antimicrobial activity against methicillin resistant Staphylococcus aureus ATCC 33591 at 265 uM after 22 hrs by microbroth dilution method; type: functional, organism-based; procedure, shortened: as §2

For C=C1NC(=O)[C@H](C)[C@H](CCCCCCCC(C)CCC)OC(=O)[C@H](CO)NC(=O)CCNC1=O (stereo partly drawn), the Activity (BJ) was “Non-Toxic”, the Activity (Pseudomonas aeruginosa) was “inactive” and the Activity (Enterococcus faecium) was “inactive”. For the same compound, the Activity (MCF7) was “inactive”, the Activity [1] was “inactive” and the Activity (Candida albicans) was “inactive”. The Activity [2] was “Non-Toxic”, the Activity (Vero) was “Non-Toxic” and the Activity (Staphylococcus warneri) was “inactive”. The Activity (HCT-116) was “inactive”, the Activity (Proteus vulgaris) was “inactive” and the Activity (Homo sapiens) was “inactive”. For the same compound, the Activity (Staphylococcus aureus) was “inactive”.

Source: ChEMBL document CHEMBL4382267, “Fusaristatin C, a Cyclic Lipodepsipeptide from Pithomyces sp. RKDO 1698” (J Nat Prod, 2018)
